What was measured:
subjects with obesity = assay: Safety and tolerability; type: in vivo, human
Summary of the method: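 Safety was followed through both 12-week periods of randomised crossover s.c. weekly dosing (0.25, 0.5, then 1.0 mg, 4 weeks each) versus matching placebo. Assessments were adverse events, hypoglycaemic events and blood pressure.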

[1] = Multiple-dose pharmacokinetics of semaglutide; type: in vivo, human
Summary of the method: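 Test compound (1.34 mg/mL) was given s.c. once weekly at 0.25 mg for 4 weeks, 0.5 mg for 4 weeks, then 1.0 mg for 4 weeks. Steady-state trough concentrations were taken after 4, 8 and 12 weeks. After a further clinic 1.0 mg dose, steady-state parameters were derived from 0–168 h concentration-time curves.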

[2] = 12 weeks, once-weekly s.c. escalated to 1.0 mg

Mean trough value (CV) ([1]; 0.25 mg s.c. once-weekly, after 4 weeks of treatment): 4.64 (32.5) nmol/L | Mean trough value (CV) ([1]; 0.5 mg s.c. once-weekly, after 8 weeks of treatment): 10.25 (23.3) nmol/L | Mean trough value (CV) ([1]; 1.0 mg s.c. once-weekly, after 12 weeks of treatment): 19.73 (21.9) nmol/L
SMILES: CC[C@H](C)[C@H](NC(=O)[C@H](Cc1ccccc1)NC(=O)[C@H](CCC(=O)O)NC(=O)[C@H](CCCCNC(=O)COCCOCCNC(=O)COCCOCCNC(=O)CC[C@H](NC(=O)CCCCCCCCCCCCCCCCC(=O)O)C(=O)O)NC(=O)[C@H](C)NC(=O)[C@H](C)NC(=O)[C@H](CCC(N)=O)NC(=O)CNC(=O)[C@H](CCC(=O)O)NC(=O)[C@H](CC(C)C)NC(=O)[C@H](Cc1ccc(O)cc1)NC(=O)[C@H](CO)NC(=O)[C@H](CO)NC(=O)[C@@H](NC(=O)[C@H](CC(=O)O)NC(=O)[C@H](CO)NC(=O)[C@@H](NC(=O)[C@H](Cc1ccccc1)NC(=O)[C@@H](NC(=O)CNC(=O)[C@H](CCC(=O)O)NC(=O)C(C)(C)NC(=O)[C@@H](N)Cc1cnc[nH]1)[C@@H](C)O)[C@@H](C)O)C(C)C)C(=O)N[C@@H](C)C(=O)N[C@@H](Cc1c[nH]c2ccccc12)C(=O)N[C@@H](CC(C)C)C(=O)N[C@H](C(=O)N[C@@H](CCCNC(=N)N)C(=O)NCC(=O)N[C@@H](CCCNC(=N)N)C(=O)NCC(=O)O)C(C)C [semaglutide]
Severe or blood glucose-confirmed symptomatic hypoglycaemic events (subjects with obesity; 12 weeks): No severe or blood glucose‐confirmed symptomatic hypoglycaemic events were reported | Serious AEs (subjects with obesity; [2]): no serious AEs were reported | Severity of AEs (subjects with obesity; [2]): mild or moderate | Observed mean changes from baseline in systolic and diastolic blood pressure (subjects with obesity; week 12, either treatment): ≤ 2 mm Hg
